Kir21 inh = inhibitors of mouse Kir2.1 inward-rectifier potassium channel; B-score at 10 µM; actives 0.85% (n = 310,000); P35561; HEK293-Kir2.1, FluxOR thallium flux fluorescence; stronger effect = lower value;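 active = fluorescence ratio B-score at or below minus 3 SD of library scores, with starting-brightness B-score within 2 SD, cut at about -4.2 in these data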;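 also: channel flux triggered by added potassium and thallium sulfate stimulus; B-score of peak minus minimum fluorescence over baseline after thallium stimulus; more negative B-score means stronger Kir2.1 block with less thallium influx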
KCNK3 inh = human KCNK3 channel inhibition, primary screen; O14649; CHO-KCNK3 thallium flux, FluxOR fluorescence; stronger effect = lower value; B-score at 10 µM; actives 0.84% (n = 340,000); AID 602410;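 active = B-score under library mean minus 4 SD, starting fluorescence ratio at most library mean plus 5 SD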;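 also: more negative B-score means stronger inhibition of thallium flux through KCNK3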
KCNK9 inh = inhibitors of human KCNK9 two-pore domain potassium channel. actives 1.2% (n = 310,000). B-score at 10 µM. HEK293 KCNK9, FluxOR thallium flux fluorescence; stronger effect = lower value. Q9NPC2. AID 488922;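 active = ratio B-score over 3 SD below the library mean, with starting fluorescence within 5 SD of its mean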;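 also: negative B-score means less thallium flux so channel inhibition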
Target sequence (Q9NPC2 whole entry, looked up, the tested form may be a part): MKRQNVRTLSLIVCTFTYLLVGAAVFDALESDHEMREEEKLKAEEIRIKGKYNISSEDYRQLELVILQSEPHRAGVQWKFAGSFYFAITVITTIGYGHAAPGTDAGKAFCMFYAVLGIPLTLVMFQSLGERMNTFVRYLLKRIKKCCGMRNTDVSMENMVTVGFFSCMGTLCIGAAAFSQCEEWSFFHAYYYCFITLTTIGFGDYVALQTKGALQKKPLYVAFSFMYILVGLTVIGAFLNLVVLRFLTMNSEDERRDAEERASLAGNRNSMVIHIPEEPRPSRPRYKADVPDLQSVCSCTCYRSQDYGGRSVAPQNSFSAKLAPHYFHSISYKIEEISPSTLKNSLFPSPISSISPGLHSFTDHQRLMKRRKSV
KCNQ1 pot = human KCNQ1 channel potentiation or activation. P51787. CHO-K1 KCNQ1, thallium flux FluxOR fluorescence; stronger effect = higher value. B-score at 10 µM. actives 0.35% (n = 310,000). AID 2648;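 active = fluorescence ratio B-score, a plate-corrected score, at least three library SD, with initial intensity B-score within 5 SD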
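Material: CHO-K1 cells stably expressing KCNQ1. Medium: assay buffer for compound exposure, DMSO matched across wells. Reagent: K+/Tl+ depolarizing stimulus. Compound dosing: single-concentration screen. Times: 37 °C overnight plating, 90-min dark dye load, 20-min compound pretreatment. Technique: FluxOR Tl+ flux fluorescence.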
KCNQ1 block = inhibitors of human KCNQ1 potassium channel. P51787. CHO-K1 KCNQ1, FluxOR thallium flux fluorescence; stronger effect = higher value. B-score at 10 µM. actives 1.3% (n = 310,000);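 active = compounds whose thallium flux B-score, printed positive for inhibition, exceeds three library SD while starting fluorescence stays within three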;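 also: channel opened by potassium depolarization with thallium stimulus after 20 min compound exposure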
hERG protect = compounds protecting human hERG from proarrhythmic drug block; CHO-hERG, FluxOR thallium flux, dofetilide IC70 present; activation (rescue from dofetilide block), less the hit threshold, % at 10 µM; actives 0.51% (n = 310,000); AID 1511;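 active = activation above the mean of controls blocked by dofetilide plus 5 SD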;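 also: thallium influx through hERG after potassium depolarization seen as dye fluorescence rise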
Active calls of the source: *; i = inactive; x = not tested or not shown. Only some compounds are listed: those with a hit (about 3.8% of all), similar ones and a draw of the others.

SMILES	Kir21 inh	KCNK3 inh	KCNK9 inh	KCNQ1 pot	KCNQ1 block	hERG protect
CCC1(CCC(C)C)SC(N)=NC1=O (stereo not given)	x	i	x	x	x	x
O=C1CC2c3ccccc3C1C1C(=O)N(CCc3ccccc3)C(=O)C21 (stereo not given)	1.48	i	i	i	i	-8.3
Cc1ccc(NC(=O)c2ccc(C)cc2)cc1	1.58	i	i	i	i	-7.0
COc1ccc(CNC(=O)c2sc3nc4c(c(C(F)(F)F)c3c2N)CCC4)cc1	-5.11*	x	i	i	i	-9.3
COc1ccccc1N1C(=O)S/C(=C\c2ccc(C)s2)C1=O	0.08	i	i	i	i	4.8*
O=C(N/N=C/c1ccc(-c2cccc([N+](=O)[O-])c2)o1)[C@H]1C[C@@H]1c1ccccc1	-3.98	i	-10.4*	i	i	-8.1
COc1ccccc1C(=O)NCC(=O)OCC(=O)N(CC(C)C)c1c(N)n(Cc2ccccc2)c(=O)[nH]c1=O	2.18	i	i	i	i	-6.3
Cc1ccc(C)c(N2CCN(CCCNC(=O)Cn3cccc3C(=O)c3ccccc3C)CC2)c1	-7.42*	i	i	i	i	-26.8
Cc1ccccc1CCN1CCCC(CN(C)C(=O)c2ccc3ncccc3c2)C1 (stereo not given)	-0.25	i	i	i	i	-3.5
COc1ccc(CCNCC(C)c2ccccc2)cc1 (stereo not given)	-0.94	i	i	i	i	-6.5
COc1cccc(CNC(=O)CCS(=O)(=O)c2cccc3nsnc23)c1	-0.46	i	i	i	i	-3.4
O=[N+]([O-])c1ccc(-[n+]2ccc3ccccc3c2)c([N+](=O)[O-])c1	-4.73*	i	i	i	i	-12.8
O=C(N/N=C/c1ccc([N+](=O)[O-])o1)c1cn(-c2ccccc2)nc1-c1ccc(Cl)cc1	1.2	i	i	i	i	8.3*
O=C(NCC1CC1)c1onc(CSc2ccc(F)cc2)c1C(=O)NCC1CC1	-1.32	i	i	i	i	-3.2
CCOc1ccc2[nH]c(=O)c(CN(Cc3nnnn3Cc3ccco3)C3CCCCC3)cc2c1	-0.63	-9.95*	i	i	i	-14.3
CCCCC1(Cc2cccc([N+](=O)[O-])c2)C(=O)N(c2ccccc2)N(c2ccccc2)C1=O	-0.51	i	i	i	6*	-6.5
CCOc1cc(CNc2ccccc2)cc(Br)c1OCC(=O)NC(C)(C)C	0.01	i	i	i	i	-3.6
NC(=O)c1ccccc1NC(=O)c1ccccc1Cl	1.18	i	i	i	i	-2.6
COc1cc2ccccc2cc1C(=O)N(CCN(C)C)c1nc2ccc(C)cc2s1	1.39	i	i	i	i	-14.3
Cc1c(C(=O)NCCSCc2ccc(Cl)cc2Cl)cccc1[N+](=O)[O-]	0.06	i	i	i	i	10.0*
O=C(/C=C/c1cc(Br)ccc1O)c1ccco1	-5.9*	-9.81*	i	i	i	-22.7
COc1ccccc1-c1nc(S(=O)(=O)c2ccc(Cl)cc2)c(N(C)C)o1	-0.28	i	i	i	i	5.4*
CCc1nc(N2CCCC(C)C2)c2oc3ccccc3c2n1 (stereo not given)	-0.95	i	-7.42*	i	i	-11.7
N#CCCN(C1CCCCC1)S(=O)(=O)c1cccc2nsnc12	-1.61	i	i	i	i	-9.3
COc1cc(NC(=O)c2ccc(C(=O)c3ccccc3)cc2)cc(OC)c1OC	0.94	i	i	i	i	-4.9
CCCNC(=O)c1c(O)c2cccc3c2n(c1=O)CCC3	0.15	i	i	i	i	-6.8
CC(C)c1ccccc1NC(=O)CSc1n[nH]c(=O)n1C1CC1	x	i	x	x	x	x
COc1ccc(CCNCC(O)c2ccccc2)cc1 (stereo not given)	-4.89*	i	i	i	i	-11.9
COc1cc(CNCCc2ccccc2)cc(Cl)c1OCc1ccccc1	-13.4*	i	i	i	7*	-25.9
